Results published in ChEMBL document CHEMBL1275484, “Rifampin and rifaximin resistance in clinical isolates of Clostridium difficile” (Antimicrob Agents Chemother, 2008).
Values after ≈ are worked out from the molar mass of the structure shown.

Experiments:
Type in all cases: functional
Clostridioides difficile [1] = test: Antimicrobial activity against Clostridium difficile isolate 74 by agar dilution method
Outline: (§1)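 CLSI reference agar dilution for anaerobes, with endpoints read per guideline M11-A7. Rifaximin was dissolved in methanol, diluted in 0.1 M phosphate buffer pH 7.4 with 0.45% SDS, and tested at 0.0009–256 μg/ml. Rifampin was dissolved in methanol, diluted in water, and tested at 0.00001–256 μg/ml. Control strain: C. difficile ATCC 70005. Isolates were typed by HindIII REA.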

Clostridioides difficile [2] = test: Antimicrobial activity against Clostridium difficile isolate 72 by Etest
Outline: (§2)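 Rifampin MIC by Etest on brucella blood agar, run per the strip manufacturer's instructions, against clinical isolates typed by HindIII REA.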

Clostridioides difficile [3] = test: Antimicrobial activity against Clostridium difficile isolate 34 by Etest
Outline: (§3)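 Rifampin MIC by Etest strip on brucella blood agar, run per the strip maker's instructions. Isolates were HindIII REA-typed clinical C. difficile.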

Clostridioides difficile [4] = test: Antimicrobial activity against Clostridium difficile isolate 61 by agar dilution method
Outline: as §1, with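 “dilution method” for “dilution”, “(pH 7.4)” for “pH 7.4”, “μg/ml.” for “μg/ml. Control strain:”, “[…] served as control.” for “70005.”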

Clostridioides difficile [5] = test: Antimicrobial activity against Clostridium difficile isolate 3 by agar dilution method
Outline: (§4)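 MIC by CLSI reference agar dilution for anaerobes, with endpoints read per M11-A7 and C. difficile […] as control. Rifaximin was dissolved in methanol, diluted in 0.1 M phosphate buffer pH 7.4 plus 0.45% SDS, and tested at 0.0009–256 μg/ml. Rifampin was dissolved in methanol, diluted in water, and tested at 0.00001–256 μg/ml.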

Clostridioides difficile [6] = test: Antimicrobial activity against Clostridium difficile isolate 69 by Etest; outline: as §2
Clostridioides difficile [7] = test: Antimicrobial activity against Clostridium difficile isolate 41 by agar dilution method
Outline: as §1, with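 “dilution method” for “dilution”, “(pH 7.4)” for “pH 7.4”, “μg/ml.” for “μg/ml. Control strain:”, “[…] served as control.” for “70005.”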

Clostridioides difficile [8] = test: Antimicrobial activity against Clostridium difficile isolate 14 by Etest; outline: as §3
Clostridioides difficile [9] = test: Antimicrobial activity against Clostridium difficile isolate 45 by Etest
Outline: (§5)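 Rifampin Etest strips were run on brucella blood agar following the manufacturer's instructions to give an MIC. Clinical isolates were typed by HindIII REA.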

Clostridioides difficile [10] = test: Antimicrobial activity against Clostridium difficile isolate 19 by agar dilution method; outline: as §4
Clostridioides difficile [11] = test: Antimicrobial activity against Clostridium difficile isolate 44 by agar dilution method
Outline: as §1, with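 “dilution method” for “dilution”, “(pH 7.4)” for “pH 7.4”, “μg/ml.” for “μg/ml. Control strain:”, “[…] served as control.” for “70005.”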

Clostridioides difficile [12] = test: Antimicrobial activity against Clostridium difficile isolate 7 by agar dilution method; outline: as §1
Clostridioides difficile [13] = test: Antimicrobial activity against Clostridium difficile isolate 39 by agar dilution method
Outline: as §1, with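 “dilution method” for “dilution”, “(pH 7.4)” for “pH 7.4”, “μg/ml.” for “μg/ml. Control strain:”, “[…] served as control.” for “70005.”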

Clostridioides difficile [14] = test: Antimicrobial activity against Clostridium difficile isolate 43 by agar dilution method
Outline: as §1, with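 “dilution method” for “dilution”, “(pH 7.4)” for “pH 7.4”, “μg/ml.” for “μg/ml. Control strain:”, “[…] served as control.” for “70005.”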

Clostridioides difficile [15] = test: Antimicrobial activity against rifaximin-resistant Clostridium difficile isolate 18 expressing RpoB R505K mutant by Etest
Outline: (§6)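 Rifampin Etest on clinical C. difficile isolates typed by HindIII REA, run per the strip manufacturer's instructions on brucella blood agar, with the MIC read from the strip.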

Clostridioides difficile [16] = test: Antimicrobial activity against Clostridium difficile isolate 51 by agar dilution method
Outline: as §1, with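 “dilution method” for “dilution”, “(pH 7.4)” for “pH 7.4”, “μg/ml.” for “μg/ml. Control strain:”, “[…] served as control.” for “70005.”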

Clostridioides difficile [17] = test: Antimicrobial activity against Clostridium difficile isolate 47 by Etest; outline: as §5
Clostridioides difficile [18] = test: Antimicrobial activity against Clostridium difficile isolate 2 by Etest; outline: as §3
Clostridioides difficile [19] = test: Antimicrobial activity against Clostridium difficile isolate 28 by agar dilution method; outline: as §4
Clostridioides difficile [20] = test: Antimicrobial activity against Clostridium difficile isolate 35 by Etest; outline: as §3
Clostridioides difficile [21] = test: Antimicrobial activity against Clostridium difficile isolate 12 expressing RpoB H502N and R505K mutants by Etest; outline: as §6
Clostridioides difficile [22] = test: Antimicrobial activity against Clostridium difficile isolate 15 by Etest; outline: as §3
Clostridioides difficile [23] = test: Antimicrobial activity against Clostridium difficile isolate 41 by Etest; outline: as §5
Clostridioides difficile [24] = test: Antimicrobial activity against Clostridium difficile isolate 19 by Etest; outline: as §3
Clostridioides difficile [25] = test: Antimicrobial activity against rifaximin-resistant Clostridium difficile isolate 65 expressing RpoB H502N and R505K mutants by Etest; outline: as §6
Clostridioides difficile [26] = test: Antimicrobial activity against Clostridium difficile isolate 10 by Etest; outline: as §3
Clostridioides difficile [27] = test: Antimicrobial activity against Clostridium difficile isolate 46 by Etest; outline: as §5
Clostridioides difficile [28] = test: Antimicrobial activity against Clostridium difficile isolate 43 by Etest; outline: as §5
Clostridioides difficile [29] = test: Antimicrobial activity against Clostridium difficile isolate 80 by agar dilution method; outline: as §1
Clostridioides difficile [30] = test: Antimicrobial activity against Clostridium difficile isolate 8 by Etest; outline: as §2
Clostridioides difficile [31] = test: Antimicrobial activity against Clostridium difficile isolate 8 by agar dilution method; outline: as §1
Clostridioides difficile [32] = test: Antimicrobial activity against Clostridium difficile isolate 49 by Etest; outline: as §5
Clostridioides difficile [33] = test: Antimicrobial activity against Clostridium difficile isolate 77 by Etest; outline: as §2
Clostridioides difficile [34] = test: Antimicrobial activity against Clostridium difficile isolate 32 by Etest; outline: as §3
Clostridioides difficile [35] = test: Antimicrobial activity against Clostridium difficile isolate 11 by agar dilution method; outline: as §4
Clostridioides difficile [36] = test: Antimicrobial activity against rifaximin-resistant Clostridium difficile isolate 68 expressing RpoB H502Y mutant by agar dilution method
Outline: as §4, with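 “MICs were found” for “MIC”, “by the” for “by”, “dilution method” for “dilution”, “with” for “plus”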

Clostridioides difficile [37] = test: Antimicrobial activity against Clostridium difficile isolate 73 by agar dilution method; outline: as §1
Clostridioides difficile [38] = test: Antimicrobial activity against Clostridium difficile isolate 34 by agar dilution method; outline: as §4
Clostridioides difficile [39] = test: Antimicrobial activity against Clostridium difficile isolate 38 by agar dilution method
Outline: as §1, with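 “dilution method” for “dilution”, “(pH 7.4)” for “pH 7.4”, “μg/ml.” for “μg/ml. Control strain:”, “[…] served as control.” for “70005.”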

Clostridioides difficile [40] = test: Antimicrobial activity against Clostridium difficile isolate 63 by Etest; outline: as §2
Clostridioides difficile [41] = test: Antimicrobial activity against rifaximin-resistant Clostridium difficile isolate 12 expressing RpoB H502N and R505K mutants by agar dilution method
Outline: as §4, with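 “MICs were found” for “MIC”, “by the” for “by”, “dilution method” for “dilution”, “with” for “plus”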

Clostridioides difficile [42] = test: Antimicrobial activity against Clostridium difficile isolate 30 by Etest; outline: as §3
Clostridioides difficile [43] = test: Antimicrobial activity against rifaximin-resistant Clostridium difficile isolate 68 expressing RpoB H502Y mutant by Etest; outline: as §6
Clostridioides difficile [44] = test: Antimicrobial activity against Clostridium difficile isolate 54 by Etest; outline: as §5
Clostridioides difficile [45] = test: Antimicrobial activity against Clostridium difficile isolate 23 by Etest; outline: as §3
Clostridioides difficile [46] = test: Antimicrobial activity against Clostridium difficile isolate 33 by Etest; outline: as §3
Clostridioides difficile [47] = test: Antimicrobial activity against Clostridium difficile isolate 60 by Etest; outline: as §5
Clostridioides difficile [48] = test: Antimicrobial activity against Clostridium difficile isolate 3 by Etest; outline: as §3
Clostridioides difficile [49] = test: Antimicrobial activity against Clostridium difficile isolate 75 by Etest; outline: as §2
Clostridioides difficile [50] = test: Antimicrobial activity against Clostridium difficile isolate 5 by agar dilution method
Outline: as §1, with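 “dilution method” for “dilution”, “(pH 7.4)” for “pH 7.4”, “μg/ml.” for “μg/ml. Control strain:”, “[…] served as control.” for “70005.”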

Clostridioides difficile [51] = test: Antimicrobial activity against Clostridium difficile isolate 9 by Etest; outline: as §2
Clostridioides difficile [52] = test: Antimicrobial activity against Clostridium difficile isolate 1 by agar dilution method; outline: as §4

For CO[C@H]1/C=C/O[C@@]2(C)Oc3c(C)c(O)c4c(O)c(c(/C=N/N5CCN(C)CC5)c(O)c4c3C2=O)NC(=O)/C(C)=C\C=C\[C@H](C)[C@H](O)[C@@H](C)[C@@H](O)[C@@H](C)[C@H](OC(C)=O)[C@@H]1C [RIFAMPIN], the MIC (Clostridioides difficile [1]) was 0.06 ng/mL (≈ 0.0729 nM), the MIC (Clostridioides difficile [2]) was < 2 ng/mL and the MIC (Clostridioides difficile [3]) was 4 ng/mL (≈ 4.86 nM). For the same compound, the MIC (Clostridioides difficile [4]) was 0.9 ng/mL (≈ 1.09 nM), the MIC (Clostridioides difficile [5]) was 0.06 ng/mL (≈ 0.0729 nM) and the MIC (Clostridioides difficile [6]) was < 2 ng/mL. The MIC (Clostridioides difficile [7]) was 0.9 ng/mL (≈ 1.09 nM), the MIC (Clostridioides difficile [8]) was < 2 ng/mL and the MIC (Clostridioides difficile [9]) was < 2 ng/mL. For the same compound, the MIC (Clostridioides difficile [10]) was 0.9 ng/mL (≈ 1.09 nM), the MIC (Clostridioides difficile [11]) was 0.9 ng/mL (≈ 1.09 nM) and the MIC (Clostridioides difficile [12]) was 0.06 ng/mL (≈ 0.0729 nM). For the same compound, the MIC (Clostridioides difficile [13]) was 0.9 ng/mL (≈ 1.09 nM), the MIC (Clostridioides difficile [14]) was 0.4 ng/mL (≈ 0.486 nM) and the MIC (Clostridioides difficile [15]) was > 32000 ng/mL. For the same compound, the MIC (Clostridioides difficile [16]) was 0.9 ng/mL (≈ 1.09 nM), the MIC (Clostridioides difficile [17]) was < 2 ng/mL and the MIC (Clostridioides difficile [18]) was < 2 ng/mL. For the same compound, the MIC (Clostridioides difficile [19]) was 0.9 ng/mL (≈ 1.09 nM), the MIC (Clostridioides difficile [20]) was < 2 ng/mL and the MIC (Clostridioides difficile [21]) was > 32000 ng/mL. For the same compound, the MIC (Clostridioides difficile [22]) was < 2 ng/mL, the MIC (Clostridioides difficile [23]) was < 2 ng/mL and the MIC (Clostridioides difficile [24]) was < 2 ng/mL. The MIC (Clostridioides difficile [25]) was > 32000 ng/mL, the MIC (Clostridioides difficile [26]) was 16 ng/mL (≈ 19.4 nM) and the MIC (Clostridioides difficile [27]) was < 2 ng/mL. The MIC (Clostridioides difficile [28]) was < 2 ng/mL, the MIC (Clostridioides difficile [29]) was 0.06 ng/mL (≈ 0.0729 nM) and the MIC (Clostridioides difficile [30]) was < 2 ng/mL. For the same compound, the MIC (Clostridioides difficile [31]) was 0.06 ng/mL (≈ 0.0729 nM), the MIC (Clostridioides difficile [32]) was < 2 ng/mL and the MIC (Clostridioides difficile [33]) was < 2 ng/mL. The MIC (Clostridioides difficile [34]) was < 2 ng/mL, the MIC (Clostridioides difficile [35]) was 0.06 ng/mL (≈ 0.0729 nM) and the MIC (Clostridioides difficile [36]) was > 256000 ng/mL. For the same compound, the MIC (Clostridioides difficile [37]) was 0.06 ng/mL (≈ 0.0729 nM), the MIC (Clostridioides difficile [38]) was 0.9 ng/mL (≈ 1.09 nM) and the MIC (Clostridioides difficile [39]) was 0.4 ng/mL (≈ 0.486 nM). For the same compound, the MIC (Clostridioides difficile [40]) was < 2 ng/mL, the MIC (Clostridioides difficile [41]) was > 256000 ng/mL and the MIC (Clostridioides difficile [42]) was < 2 ng/mL. The MIC (Clostridioides difficile [43]) was > 32000 ng/mL, the MIC (Clostridioides difficile [44]) was < 2 ng/mL and the MIC (Clostridioides difficile [45]) was < 2 ng/mL. For the same compound, the MIC (Clostridioides difficile [46]) was < 2 ng/mL, the MIC (Clostridioides difficile [47]) was < 2 ng/mL and the MIC (Clostridioides difficile [48]) was 4 ng/mL (≈ 4.86 nM). The MIC (Clostridioides difficile [49]) was < 2 ng/mL, the MIC (Clostridioides difficile [50]) was 0.06 ng/mL (≈ 0.0729 nM) and the MIC (Clostridioides difficile [51]) was 3 ng/mL (≈ 3.65 nM). The MIC (Clostridioides difficile [52]) was 0.06 ng/mL (≈ 0.0729 nM).
